From publication PMC9390995 (Science Advances, 2022)

Key:
[1] = system: p-STAT5/p-STAT6 in hPBMCs; assay: γc cytokine-stimulated STAT phosphorylation, Western blot; type: cell-based, human; conditions: fig. S1
Outline: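 hPBMCs in RPMI 1640 with 10% FBS at 37°C, 5% CO2, plated 5×10^5 per well. Pretreated 1 h with test compound, then stimulated with IL-2, IL-4, IL-7, IL-9, IL-15 or IL-21. Lysed in RIPA buffer with protease/phosphatase inhibitors. p-STAT5/p-STAT6 by Western blot normalized to GAPDH; three independent experiments.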

JAK2 = conditions: read-out: IC50 against JAK2; cited from earlier work
JAK1 = JAK1 (Homo sapiens, UniProt P23458); conditions: biochemical assays; cited from earlier work
Chain of JAK1 (P23458 whole entry): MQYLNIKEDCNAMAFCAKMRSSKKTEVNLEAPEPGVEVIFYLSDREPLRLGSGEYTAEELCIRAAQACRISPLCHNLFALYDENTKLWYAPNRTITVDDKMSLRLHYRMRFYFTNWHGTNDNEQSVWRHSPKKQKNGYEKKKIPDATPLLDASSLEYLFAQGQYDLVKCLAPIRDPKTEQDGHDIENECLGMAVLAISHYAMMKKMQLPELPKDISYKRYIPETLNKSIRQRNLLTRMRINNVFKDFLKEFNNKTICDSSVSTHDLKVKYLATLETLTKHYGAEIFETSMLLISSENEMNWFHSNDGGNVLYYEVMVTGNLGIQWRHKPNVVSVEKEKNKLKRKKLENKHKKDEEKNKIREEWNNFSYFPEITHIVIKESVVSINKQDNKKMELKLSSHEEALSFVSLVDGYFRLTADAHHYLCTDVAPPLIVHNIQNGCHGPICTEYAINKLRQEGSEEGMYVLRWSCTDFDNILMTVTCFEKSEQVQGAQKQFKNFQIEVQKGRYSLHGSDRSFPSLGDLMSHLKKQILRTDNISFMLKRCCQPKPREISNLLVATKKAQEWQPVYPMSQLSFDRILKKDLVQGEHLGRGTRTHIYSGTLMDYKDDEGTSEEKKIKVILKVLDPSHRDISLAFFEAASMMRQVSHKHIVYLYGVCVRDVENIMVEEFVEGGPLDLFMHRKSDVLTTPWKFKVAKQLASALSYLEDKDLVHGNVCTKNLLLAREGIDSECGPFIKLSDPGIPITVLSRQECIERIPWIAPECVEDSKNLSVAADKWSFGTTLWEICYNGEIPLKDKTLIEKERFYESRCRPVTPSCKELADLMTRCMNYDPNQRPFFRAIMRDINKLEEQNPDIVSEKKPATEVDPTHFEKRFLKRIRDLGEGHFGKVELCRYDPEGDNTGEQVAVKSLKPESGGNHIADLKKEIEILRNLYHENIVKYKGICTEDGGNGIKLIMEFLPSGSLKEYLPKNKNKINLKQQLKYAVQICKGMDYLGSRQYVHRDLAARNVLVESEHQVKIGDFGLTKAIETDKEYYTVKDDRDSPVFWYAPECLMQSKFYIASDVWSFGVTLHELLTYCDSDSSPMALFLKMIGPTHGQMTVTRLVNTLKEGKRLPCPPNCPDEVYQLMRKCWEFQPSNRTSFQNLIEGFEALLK

## C=CC(=O)N1C[C@H](Nc2ncnc3[nH]ccc23)CC[C@@H]1C [Ritlecitinib, 1-((2S,5R)-5-((7H-pyrrolo[2,3-d]pyrimidin-4-yl)amino)-2-methylpiperidin-1-yl)prop-2-en-1-one]
[1]
  IL-2-induced p-STAT5 levels: potent inhibition
JAK2
  IC50: > 10 µM

## O=C(Nc1nc2cccc(-c3ccc(CN4CCS(=O)(=O)CC4)cc3)n2n1)C1CC1 [filgotinib]
JAK1
  preference for JAK1 over JAK2: 2.8 fold

## CC[C@@H]1CN(C(=O)NCC(F)(F)F)C[C@@H]1c1cnc2cnc3[nH]ccc3n12 [upadacitinib]
JAK1
  preference for JAK1 over JAK2: 2.4 fold
